Counter-ions that a name gives are not always drawn.
Key:
In vitro cytotoxicity = type: cell-based; conditions: African green monkey, Vero cells (African green monkey kidney fibroblast)
Summary of the method: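 Vero (African green monkey kidney) cell growth assay. […] Test compounds went up to 25 μg/mL and the doxorubicin control up to 5 μg/mL. Values are means of three independent experiments.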

C. albicans ATCC 90028 = assay: In vitro antifungal testing; type: cell-based, Candida albicans; conditions: from MIC/MFC
[1] = test system: C. albicans, Candida glabrata, Candida krusei, Aspergillus fumigatus, and C. neoformans; assay: In vitro antifungal testing, range over all tested pathogens; type: cell-based; conditions: range over the five fungal pathogens
Summary of the method: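 Broth microdilution. MIC is the lowest concentration with no detectable growth. For MFC, 5 μL from each clear well was moved to agar and incubated at 35°C: 48 h for Candida spp. and A. fumigatus, 72 h for C. neoformans. […] Values are means of three independent experiments (two for one analogue).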

fungi = conditions: antifungal activity; cited from earlier work
[2] = patients with leishmania; cited from earlier work
C. albicans SC5314 = assay: In vivo efficacy in mouse model of systemic candidiasis; conditions: 5 and 25 mg/kg

Row | SMILES | IC50 (In vitro cytotoxicity) [µg/mL] | further results
1 | CCCCCCCCCCCCCCCCOP(=O)([O-])OCC[N+](C)(C)C/C=C/c1ccccc1 [Compound 3h] | > 25 | 
2 | CCCCCCCCCCCCCCOP(=O)([O-])OCC[N+](C)(C)Cc1ccccc1 [Compound 3b] | > 25 | 
3 | CCCCCCCCCCCCCCCCOP(=O)([O-])OCC[N+](C)(C)Cc1ccc([N+](=O)[O-])cc1 [Compound 3d, N,N-dimethyl-N-(4-nitrobenzyl)-2-{[(hexadecyloxy)hydroxyphosphinyl]oxy}ethanaminium inner salt] | > 25 | fold less potent than amphotericin B (C. albicans ATCC 90028): 2- to 3 fold; MICs, range against all tested pathogens [1]: 2.5 to 5.0 µg/mL
4 | COc1cccc2c1C(=O)c1c(O)c3c(c(O)c1C2=O)C[C@@](O)(C(=O)CO)C[C@@H]3O[C@H]1C[C@H](N)[C@H](O)[C@H](C)O1 [Doxorubicin, reference compound] | > 5 | 
5 | CCCCCCCCCCCCCCCCCCOP(=O)([O-])OCC[N+](C)(C)Cc1ccccc1 [Compound 3c] | > 25 | 
6 | CCCCCCCC/C=C\CCCCCCCCCCCCOP(=O)([O-])OCC[N+](C)(C)C [erucylphosphocholine] |  | fold less potent than miltefosine (fungi): 8 fold
7 | CCCCCCCCCCCCCCCCOP(=O)([O-])OCC[N+](C)(C)C [Miltefosine, hexadecylphosphocholine] | > 25 | half-life, first elimination [2]: 7 days; half-life, terminal elimination [2]: 31 days
8 | C=CC[N+](C)(C)CCOP(=O)([O-])OCCCCCCCCCCCCCCCC [Compound 3i] | > 25 | 
9 | CCCCCCCCCCCCCCCCOP(=O)([O-])OCC[N+](C)(C)Cc1ccccc1 [Compound 3a, N-benzyl-N,N-dimethyl-2-{[(hexadecyloxy)hydroxyphosphinyl]oxy}ethanaminium inner salt] | > 25 | fold less potent than amphotericin B (C. albicans ATCC 90028): 2- to 3 fold; MFCs, range against all tested pathogens [1]: 2.5 to 15.0 µg/mL; MICs, range against all tested pathogens [1]: 2.5 to 5.0 µg/mL; Survival rate of mice vs PBS control, oral administration (C. albicans SC5314): did not enhance the survival rate
10 | CCCCCCCCCCCCCCCCOP(=O)([O-])OCC[N+](C)(C)Cc1ccc(Cl)cc1 [Compound 3f] | > 25 | 
11 | CCCCCCCCCCCCCCCCOP(=O)([O-])OCC[N+](C)(C)Cc1ccc(OC)cc1 [Compound 3e, N-(4-methoxybenzyl)-N,N-dimethyl-2-{[(hexadecyloxy)hydroxyphosphinyl]oxy}ethanaminium inner salt] | > 25 | MICs, range against all tested pathogens [1]: 2.5 to 5.0 µg/mL
12 | CCCCCCCCCCCCCCCCOP(=O)([O-])OCC[N+](C)(C)Cc1ccc(Br)cc1 [Compound 3g] | > 25 | 

From paper PMC3760157 (Bioorganic & medicinal chemistry letters, 2013)
